From ChEMBL document CHEMBL5357066, “Development of Novel Membrane Disrupting Lipoguanidine Compounds Sensitizing Gram-Negative Bacteria to Antibiotics” (ACS Med Chem Lett, 2024)
Values after ≈ are worked out from the molar mass of the structure shown.

How the values were obtained:
Acinetobacter baumannii [1] = assay: Synergistic antibacterial activity against Acinetobacter baumannii ATCC 17978 assessed as rifampicin MIC at <=0.25 times MIC incubated for overnight by microbroth dilution checkerboard assay; assay type: functional
In short: (§1)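 Checkerboard microdilution under MIC conditions (TSB, overnight, 37 °C). Two-fold series of each agent were combined on one plate before bacteria were added, and single-agent MICs were measured on the same plate. FIC = sum of combination MIC/alone MIC for each agent, taken from the most synergistic well. Three independent repeats, mean ± SD. ≤0.5 was taken as strong synergy and 0.5–<1 as weak.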

Staphylococcus aureus [2] = assay: Antibacterial activity against methicillin sensitive Staphylococcus aureus ATCC 9144 assessed as bacterial growth inhibition incubated for overnight by microbroth dilution method; assay type: functional
In short: (§2)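 Microbroth dilution in Tryptic Soy Broth. DMSO stocks were diluted in TSB as 2-fold series. Overnight TSB cultures were back-diluted to OD 0.01 and mixed 1:1 with compound. Incubation was overnight at 37 °C. MIC is the lowest concentration with no visible growth (<0.1 OD600). DMSO at equivalent concentrations was checked.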

Pseudomonas aeruginosa [3] = assay: Synergistic antibacterial activity against Pseudomonas aeruginosa NCTC 13437 assessed as fold change in rifampicin MIC at <=0.25 times MIC incubated for overnight by microbroth dilution checkerboard assay relative to rifampicin alone; assay type: functional
In short: (§3)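 Checkerboard microdilution in Tryptic Soy Broth, run like the MIC assay. Overnight TSB cultures were back-diluted to OD 0.01 and added 1:1 to the combined two-fold series of both agents, then incubated overnight at 37 °C. Growth/no-growth was called at <0.1 OD600. MICs alone were read on the same plates. FIC index came from the most synergistic well; three independent repeats, mean ± SD.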

Staphylococcus aureus [4] = assay: Antibacterial activity against methicillin sensitive Staphylococcus aureus 1199B assessed as bacterial growth inhibition incubated for overnight by microbroth dilution method; assay type: functional; in short: as §2
Enterococcus faecalis [5] = assay: Antibacterial activity against vancomycin resistant Enterococcus faecalis NCTC 12201 assessed as bacterial growth inhibition incubated for overnight by microbroth dilution method; assay type: functional; in short: as §2
Acinetobacter baumannii [6] = assay: Synergistic antibacterial activity against Acinetobacter baumannii ATCC 17978 assessed as fold change in rifampicin MIC at <=0.25 times MIC incubated for overnight by microbroth dilution checkerboard assay relative to rifampicin alone; assay type: functional; in short: as §1
Staphylococcus aureus [7] = assay: Antibacterial activity against methicillin resistant Staphylococcus aureus USA 300 assessed as bacterial growth inhibition incubated for overnight by microbroth dilution method; assay type: functional; in short: as §2
Klebsiella pneumoniae [8] = assay: Synergistic antibacterial activity against Klebsiella pneumoniae NCTC 13368 assessed as fold change in rifampicin MIC at <=0.25 times MIC incubated for overnight by microbroth dilution checkerboard assay relative to rifampicin alone; assay type: functional
In short: (§4)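 Checkerboard run under the MIC conditions (TSB, overnight, 37 °C). Antibiotic and lipoguanidine 2-fold series were combined on one plate before bacteria were added. Growth/no-growth was scored as for the MIC (<0.1 OD600). Single-agent MICs were measured on the same plates. Three independent repeats were done.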

Enterococcus faecium = assay: Antibacterial activity against vancomycin resistant Enterococcus faecium NCTC 12204 assessed as bacterial growth inhibition incubated for overnight by microbroth dilution method; assay type: functional; in short: as §2
Pseudomonas aeruginosa [9] = assay: Synergistic antibacterial activity against Pseudomonas aeruginosa PAO1 assessed as fold change in rifampicin MIC at <=0.25 times MIC incubated for overnight by microbroth dilution checkerboard assay relative to rifampicin alone; assay type: functional; in short: as §3
Klebsiella pneumoniae [10] = assay: Antibacterial activity against ESBL Klebsiella pneumoniae NCTC 13368 assessed as bacterial growth inhibition incubated for overnight by microbroth dilution method
Escherichia coli [11] = assay: Synergistic antibacterial activity against Escherichia coli NCTC 12923 assessed as fold change in rifampicin MIC at <=0.25 times MIC incubated for overnight by microbroth dilution checkerboard assay relative to rifampicin alone; assay type: functional; in short: as §1
Acinetobacter baumannii [12] = assay: Antibacterial activity against Acinetobacter baumannii AYE assessed as bacterial growth inhibition incubated for overnight by microbroth dilution method; assay type: functional
In short: (§5)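 Broth microdilution in Tryptic Soy Broth. DMSO stocks were diluted in TSB as 2-fold series. Overnight TSB cultures were back-diluted to OD 0.01 and mixed 1:1 with compound. Incubation was overnight at 37 °C. MIC was the lowest concentration without visible growth (<0.1 OD600). DMSO vehicle was checked at equivalent concentrations.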

Pseudomonas aeruginosa [13] = assay: Synergistic antibacterial activity against Pseudomonas aeruginosa PAO1 assessed as novobiocin MIC at <=0.25 times MIC incubated for overnight by microbroth dilution checkerboard assay; assay type: functional; in short: as §3
Acinetobacter baumannii [14] = assay: Antibacterial activity against Acinetobacter baumannii ATCC 17978 assessed as bacterial growth inhibition incubated for overnight by microbroth dilution method; assay type: functional; in short: as §5
Enterococcus faecalis [15] = assay: Antibacterial activity against vancomycin sensitive Enterococcus faecalis NCTC 775 assessed as bacterial growth inhibition incubated for overnight by microbroth dilution method
Klebsiella pneumoniae [16] = assay: Synergistic antibacterial activity against […] Klebsiella pneumoniae M6 assessed as rifampicin MIC at <=0.25 times MIC incubated for overnight by microbroth dilution checkerboard assay; assay type: functional; in short: as §4
Acinetobacter baumannii [17] = assay: Synergistic antibacterial activity against Acinetobacter baumannii AYE assessed as rifampicin MIC at <=0.25 times MIC incubated for overnight by microbroth dilution checkerboard assay; assay type: functional; in short: as §1
Escherichia coli [18] = assay: Antibacterial activity against Escherichia coli NCTC 12923 assessed as bacterial growth inhibition incubated for overnight by microbroth dilution method; assay type: functional; in short: as §5
Staphylococcus aureus [19] = assay: Antibacterial activity against methicillin resistant Staphylococcus aureus NCTC 13616 assessed as bacterial growth inhibition incubated for overnight by microbroth dilution method; assay type: functional; in short: as §2
Pseudomonas aeruginosa [20] = assay: Synergistic antibacterial activity against Pseudomonas aeruginosa PAO1 assessed as rifampicin MIC at <=0.25 times MIC incubated for overnight by microbroth dilution checkerboard assay; assay type: functional; in short: as §3
Acinetobacter baumannii [21] = assay: Synergistic antibacterial activity against Acinetobacter baumannii AYE assessed as fold change in rifampicin MIC at <=0.25 times MIC incubated for overnight by microbroth dilution checkerboard assay relative to rifampicin alone; assay type: functional; in short: as §1
Acinetobacter baumannii [22] = assay: Synergistic antibacterial activity against Acinetobacter baumannii ATCC 17978 assessed as novobiocin MIC at <=0.25 times MIC incubated for overnight by microbroth dilution checkerboard assay; assay type: functional; in short: as §1
Klebsiella pneumoniae [23] = assay: Antibacterial activity against Klebsiella pneumoniae M6 assessed as bacterial growth inhibition incubated for overnight by microbroth dilution method
Pseudomonas aeruginosa [24] = assay: Antibacterial activity against Pseudomonas aeruginosa NCTC 13437 assessed as bacterial growth inhibition incubated for overnight by microbroth dilution method; assay type: functional; in short: as §5
Klebsiella pneumoniae [25] = assay: Synergistic antibacterial activity against Klebsiella pneumoniae NCTC 13368 assessed as rifampicin MIC at <=0.25 times MIC incubated for overnight by microbroth dilution checkerboard assay; assay type: functional; in short: as §1
Escherichia coli [26] = assay: Synergistic antibacterial activity against Escherichia coli NCTC 12923 assessed as rifampicin MIC at <=0.25 times MIC incubated for overnight by microbroth dilution checkerboard assay; assay type: functional; in short: as §1
Pseudomonas aeruginosa [27] = assay: Synergistic antibacterial activity against Pseudomonas aeruginosa NCTC 13437 assessed as rifampicin MIC at <=0.25 times MIC incubated for overnight by microbroth dilution checkerboard assay; assay type: functional; in short: as §3
Pseudomonas aeruginosa [28] = assay: Antibacterial activity against Pseudomonas aeruginosa PAO1 assessed as bacterial growth inhibition incubated for overnight by microbroth dilution method; assay type: functional; in short: as §5

## CCCCCCCC/C=C\CCCCCCCCNC(=N)NCCCCN
Acinetobacter baumannii [1]
  MIC: ≤ 0.125 µg/mL
Staphylococcus aureus [2]
  MIC: 4 µg/mL (≈ 10.5 µM)
Pseudomonas aeruginosa [3]
  fold change (FC): 0
Staphylococcus aureus [4]
  MIC: 4 µg/mL (≈ 10.5 µM)
Enterococcus faecalis [5]
  MIC: 4 µg/mL (≈ 10.5 µM)
Acinetobacter baumannii [6]
  fold change (FC): >=4
Staphylococcus aureus [7]
  MIC: 2 µg/mL (≈ 5.25 µM)
Klebsiella pneumoniae [8]
  fold change (FC): >=4
Enterococcus faecium
  MIC: 4 µg/mL (≈ 10.5 µM)
Pseudomonas aeruginosa [9]
  fold change (FC): 0
Klebsiella pneumoniae [10]
  MIC: 128 µg/mL (≈ 336 µM)
Escherichia coli [11]
  fold change (FC): 0
Acinetobacter baumannii [12]
  MIC: 16 µg/mL (≈ 42 µM)
Pseudomonas aeruginosa [13]
  MIC: > 128 µg/mL
Acinetobacter baumannii [14]
  MIC: 8 µg/mL (≈ 21 µM)
Enterococcus faecalis [15]
  MIC: 4 µg/mL (≈ 10.5 µM)
Klebsiella pneumoniae [16]
  MIC: 16 µg/mL
Acinetobacter baumannii [17]
  MIC: ≤ 0.125 µg/mL
Escherichia coli [18]
  MIC: 8 µg/mL (≈ 21 µM)
Staphylococcus aureus [19]
  MIC: 4 µg/mL (≈ 10.5 µM)
Pseudomonas aeruginosa [20]
  MIC: 16 µg/mL
Acinetobacter baumannii [21]
  fold change (FC): >=4
Acinetobacter baumannii [22]
  MIC: ≤ 0.125 µg/mL
Klebsiella pneumoniae [23]
  MIC: 8 µg/mL (≈ 21 µM)
Pseudomonas aeruginosa [24]
  MIC: > 128 µg/mL
Klebsiella pneumoniae [25]
  MIC: ≤ 0.125 µg/mL
Escherichia coli [26]
  MIC: 8 µg/mL
Pseudomonas aeruginosa [27]
  MIC: 16 µg/mL
Pseudomonas aeruginosa [28]
  MIC: 128 µg/mL (≈ 336 µM)

## CCCCCCCCCCCCNC(=N)NCCCCN
Acinetobacter baumannii [1]
  MIC: ≤ 0.125 µg/mL
Staphylococcus aureus [2]
  MIC: 2 µg/mL (≈ 6.7 µM)
Pseudomonas aeruginosa [3]
  fold change (FC): >=4
Staphylococcus aureus [4]
  MIC: 4 µg/mL (≈ 13.4 µM)
Enterococcus faecalis [5]
  MIC: 16 µg/mL (≈ 53.6 µM)
Acinetobacter baumannii [6]
  fold change (FC): >=4
Staphylococcus aureus [7]
  MIC: 4 µg/mL (≈ 13.4 µM)
Klebsiella pneumoniae [8]
  fold change (FC): >=4
Enterococcus faecium
  MIC: 16 µg/mL (≈ 53.6 µM)
Pseudomonas aeruginosa [9]
  fold change (FC): >=4
Klebsiella pneumoniae [10]
  MIC: > 128 µg/mL
Escherichia coli [11]
  fold change (FC): >=4
Acinetobacter baumannii [12]
  MIC: > 128 µg/mL
Acinetobacter baumannii [14]
  MIC: 128 µg/mL (≈ 429 µM)
Enterococcus faecalis [15]
  MIC: 8 µg/mL (≈ 26.8 µM)
Klebsiella pneumoniae [16]
  MIC: ≤ 0.125 µg/mL
Acinetobacter baumannii [17]
  MIC: ≤ 0.125 µg/mL
Escherichia coli [18]
  MIC: 16 µg/mL (≈ 53.6 µM)
Staphylococcus aureus [19]
  MIC: 4 µg/mL (≈ 13.4 µM)
Pseudomonas aeruginosa [20]
  MIC: ≤ 0.125 µg/mL
Acinetobacter baumannii [21]
  fold change (FC): >=4
Klebsiella pneumoniae [23]
  MIC: > 128 µg/mL
Pseudomonas aeruginosa [24]
  MIC: 64 µg/mL (≈ 214 µM)
Klebsiella pneumoniae [25]
  MIC: 0.25 µg/mL
Escherichia coli [26]
  MIC: ≤ 0.125 µg/mL
Pseudomonas aeruginosa [27]
  MIC: ≤ 0.125 µg/mL
Pseudomonas aeruginosa [28]
  MIC: > 128 µg/mL

## CCCCCCCC/C=C\CCCCCCCCNC(=N)NCCCCNC(=N)N
Acinetobacter baumannii [1]
  MIC: ≤ 0.125 µg/mL
Staphylococcus aureus [2]
  MIC: 4 µg/mL (≈ 9.46 µM)
Pseudomonas aeruginosa [3]
  fold change (FC): 0
Staphylococcus aureus [4]
  MIC: 2 µg/mL (≈ 4.73 µM)
Enterococcus faecalis [5]
  MIC: 2 µg/mL (≈ 4.73 µM)
Acinetobacter baumannii [6]
  fold change (FC): >=4
Staphylococcus aureus [7]
  MIC: 2 µg/mL (≈ 4.73 µM)
Klebsiella pneumoniae [8]
  fold change (FC): >=4
Enterococcus faecium
  MIC: 2 µg/mL (≈ 4.73 µM)
Pseudomonas aeruginosa [9]
  fold change (FC): 0
Klebsiella pneumoniae [10]
  MIC: 128 µg/mL (≈ 303 µM)
Escherichia coli [11]
  fold change (FC): 0
Acinetobacter baumannii [12]
  MIC: 32 µg/mL (≈ 75.7 µM)
Pseudomonas aeruginosa [13]
  MIC: > 128 µg/mL
Acinetobacter baumannii [14]
  MIC: 8 µg/mL (≈ 18.9 µM)
Enterococcus faecalis [15]
  MIC: 2 µg/mL (≈ 4.73 µM)
Klebsiella pneumoniae [16]
  MIC: 2 µg/mL
Acinetobacter baumannii [17]
  MIC: ≤ 0.125 µg/mL
Escherichia coli [18]
  MIC: 8 µg/mL (≈ 18.9 µM)
Staphylococcus aureus [19]
  MIC: 2 µg/mL (≈ 4.73 µM)
Pseudomonas aeruginosa [20]
  MIC: 16 µg/mL
Acinetobacter baumannii [21]
  fold change (FC): >=4
Acinetobacter baumannii [22]
  MIC: ≤ 0.125 µg/mL
Klebsiella pneumoniae [23]
  MIC: 16 µg/mL (≈ 37.9 µM)
Pseudomonas aeruginosa [24]
  MIC: > 128 µg/mL
Klebsiella pneumoniae [25]
  MIC: ≤ 0.125 µg/mL
Escherichia coli [26]
  MIC: 8 µg/mL
Pseudomonas aeruginosa [27]
  MIC: 16 µg/mL
Pseudomonas aeruginosa [28]
  MIC: 128 µg/mL (≈ 303 µM)
